Calls of active or inactive are those of the source. No cut-off for these calls is given here.
Key:
[1] = Reducing activity assessed as reduction of ferric ion by reducing power assay
Method in brief: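 Compounds in 1:4 water/DMSO were mixed with 0.2 M phosphate buffer pH 6.6 and 1% w/v K3Fe(CN)6, then held 20 min at 50 °C. After 10% w/v TCA and centrifugation (10 min, 3000 g), the supernatant was diluted with water plus 0.1% w/v FeCl3 and read at 700 nm. Ascorbic acid was the positive control. Values are mean ± SE of triplicates.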

[2] = Antioxidant activity assessed as singlet oxygen scavenging activity by fluorescent rhodamine formation assay; type: functional
Method in brief: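 Singlet oxygen scavenging monitored as inhibition (%) of 1O2-induced oxidation of non-fluorescent dihydrorhodamine to fluorescent rhodamine. Ascorbic acid was the positive control. IC50 given as mean ± SE, five experiments in triplicate.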

[3] = Antioxidant activity assessed as peroxynitrite scavenging activity in absence of NaHCO3 by fluorescent rhodamine formation assay; type: functional
[4] = Antioxidant activity assessed as hypochlorous acid scavenging activity by fluorescent rhodamine formation assay; type: functional
Method in brief: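 Fluorescent assay of HOCl-induced dihydrorhodamine oxidation to rhodamine, with HOCl from 1% (m/v) NaOCl adjusted to pH 6.2 with 10% H2SO4. Lipoic acid was the positive control. IC50 (mean ± SE) comes from % inhibition, five experiments in triplicate.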

[5] = Antioxidant activity assessed as superoxide radical scavenging activity by NBT dye reduction assay; type: functional
Method in brief: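 Superoxide generated by the NADH/PMS system. Scavenging read as inhibition (%) of O2•−-driven NBT reduction to diformazan at 560 nm. Tiron was the positive control. IC50 given as mean ± SE, five experiments in triplicate.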

[6] = Iron chelating activity assessed as Fe(2+)-compound complex formation at 10 uM by UV-Vis absorption spectroscopy; type: functional
Method in brief: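 Iron chelation checked from changes in the UV–vis spectrum (300–600 nm) of a 10 µM (final) compound solution in 20 mM phosphate buffer, pH 7.2. Fe(II) was added sequentially to 0, 2, 4, 6, 8, 10, 12, 14 and 16 µM.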

[7] = Antioxidant activity assessed as peroxyl radical scavenging activity by measuring oxygen radical absorbance capacity; type: functional; design: reference not given here
[8] = Antioxidant activity assessed as hydrogen peroxide scavenging activity by lucigenin oxidation assay; type: functional
Method in brief: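 H2O2 scavenging followed as inhibition (%) of H2O2-induced lucigenin oxidation on a microplate reader. Ascorbic acid was the positive control. IC50 reported as mean ± SE from five experiments, each in triplicate.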

[9] = Antioxidant activity assessed as peroxynitrite scavenging activity in presence of NaHCO3 by fluorescent rhodamine formation assay; type: functional
[10] = Antioxidant activity assessed as nitric oxide scavenging activity by fluorescent triazofluorescein formation assay; type: functional
Method in brief: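 NO scavenging measured as inhibition (%) of NO-induced oxidation of non-fluorescent DAF-2 to fluorescent triazolofluorescein. Rutin was the positive control. IC50 given as mean ± SE, five experiments in triplicate.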

[11] = Antioxidant activity assessed as hypochlorous acid scavenging activity at 200 uM by fluorescent rhodamine formation assay; type: functional
Method in brief: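 HOCl was made by bringing 1% (m/v) NaOCl to pH 6.2 with 10% H2SO4. Scavenging was read as inhibition (%) of HOCl-induced oxidation of dihydrorhodamine to fluorescent rhodamine. Value given as mean % at the highest tested concentration (200 µM). Five experiments in triplicate.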

[12] = Antioxidant activity assessed as hydrogen peroxide scavenging activity at 1 mM by lucigenin oxidation assay; type: functional

| Compound | Activity [1] | IC50 [2] | IC50 [3] | IC50 [4] | IC50 [5] | Activity [6] | Activity [7] | IC50 [8] | IC50 [9] | IC50 [10] | Activity [11] | Activity [12] |
| --- | --- | --- | --- | --- | --- | --- | --- | --- | --- | --- | --- | --- |
| COc1ccc2c(=O)cc(/C=C/c3ccc(O)c(O)c3)oc2c1OC | Active | 7.97 µM | 1.21 µM | 4.67 µM | 20.8 µM | Active | 2.74 | 702 µM | 0.93 µM | 0.368 µM | – | – |
| C[C@@H]1O[C@@H](OC[C@H]2O[C@@H](Oc3c(-c4ccc(O)c(O)c4)oc4cc(O)cc(O)c4c3=O)[C@H](O)[C@@H](O)[C@@H]2O)[C@H](O)[C@H](O)[C@H]1O [RUTIN] | – | – | – | – | – | – | – | – | – | 1.17 µM | – | – |
| O=c1cc(/C=C/c2ccc(O)c(O)c2)oc2c(O)c(O)ccc12 | Active | 4.69 µM | 0.85 µM | 67.2 µM | 17.8 µM | Active | 2.58 | 799 µM | 1.59 µM | 0.193 µM | – | – |
| CCCCCCCCCCc1c(-c2ccc(O)c(O)c2)oc2cc(O)cc(O)c2c1=O | – | 7.9 µM | 0.83 µM | 1.7 µM | 78 µM | – | 1.63 | 236 µM | 1.82 µM | 4.85 µM | – | – |
| CCCCc1c(-c2ccc(O)c(O)c2)oc2cc(O)cc(O)c2c1=O | Active | 61.8 µM | 0.6 µM | 1.45 µM | 51.8 µM | – | 2.66 | 502 µM | 1.24 µM | 2.72 µM | – | – |
| CCCCCCc1c(-c2ccc(O)c(O)c2)oc2cc(O)cc(O)c2c1=O | Active | 58.6 µM | 1.48 µM | 2.49 µM | 62.8 µM | – | 2 | 348 µM | 1.8 µM | 3.29 µM | – | – |
| O=C(O)CCCCC1CCSS1 (stereo not drawn) [LIPOIC ACID, ALPHA] | – | – | – | 1.95 µM | – | – | – | – | – | – | – | – |
| O=C1O[C@H]([C@@H](O)CO)C(O)=C1O [ASCORBIC ACID] | Active | 10.2 µM | – | – | – | – | 0.405 | 567 µM | – | – | – | – |
| O=S(=O)(O)c1cc(O)c(O)c(S(=O)(=O)O)c1 [TIRON] | – | – | – | – | 288 µM | – | – | – | – | – | – | – |
| O=c1c2ccccc2[se]n1-c1ccccc1 [EBSELEN] | – | – | 1 µM | – | – | – | – | – | 5.27 µM | – | – | – |
| O=C(c1ccc(O)c(O)c1)c1c(-c2ccc(O)c(O)c2)oc2cc(O)cc(O)c2c1=O | Active | 43 µM | 0.66 µM | 2.29 µM | 19.5 µM | – | 4.32 | 367 µM | 1.97 µM | 3.62 µM | – | – |
| COc1ccc(/C=C/c2cc(=O)c3ccc(O)c(O)c3o2)cc1OC | Active | 9.95 µM | 0.59 µM | – | 26 µM | Active | 1.4 | – | 2.08 µM | 0.254 µM | 47% | 31% |

Source: ChEMBL document CHEMBL1152628, “Synthesis and antioxidant properties of new chromone derivatives” (Bioorg Med Chem, 2009)
